Reference: ChEMBL document CHEMBL3526018, “Metabolites of PPI-2458, a selective, irreversible inhibitor of methionine aminopeptidase-2: structure determination and in vivo activity” (Drug Metab Dispos, 2013)
Calls of active or inactive are those of the source. No cut-off for these calls is given here.

Tests used:
Liver = test: Metabolic stability in rat liver S9 fraction assessed as retention time of glutathione conjugate at 5 mM by LC/MS analysis; assay type: ADME, subcellular; conditions: s9, 5000 µM
Liver microsome [1] = test: Metabolic stability in human liver microsomes assessed as retention time of ((3R,4S,5S,6R)-5-methoxy-4-((2R,3R)-2-methyl-3-(3-methylbut-2-en-1-yl)oxiran-2-yl)-1-oxaspiro[2.5]octan-6-yl ((R)-1-amino-3-hydroxy-3-methyl-1-oxobutan-2-yl)carbamate) at 5 mM by LC/MS analysis; assay type: ADME; conditions: 5000 µM
How it was run: (§1)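 Liver microsomes (pooled male/female) in 100 mM KPO4 pH 7.4 with PPI-2458 (5 mM stock), pre-incubated 5 min at 37°C, then 10 mM NADPH added; 20 min at 37°C with shaking. Time-zero and no-NADPH controls. Quenched with CH3CN; supernatant dried and redissolved in water. Analysed by LC-MS, ESI+ full scan 300–800 amu, C18 column, 10→50% B gradient.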

Rattus norvegicus [2] = test: Inhibition of MetAP2 level in Sprague-Dawley rat lymph nodes assessed as free enzyme level at 0.3 mg/kg, iv by ELISA; assay type: functional, organism-based; design: dose 0.3 mg/kg
How it was run: (§2)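 Male Sprague-Dawley rats (200-225 g, n=3 per group) were dosed once IV at 0.3 mg/kg or PO at 0.3 or 3.0 mg/kg, in 11% HPCD in water. Blood, liver, lung, thymus and pooled non-mesenteric lymph nodes were taken at ~24 h and lysed or homogenized with NP-40. Free MetAP2 was measured by ELISA and expressed as % of vehicle.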

CYP3A5 (Homo sapiens) [3] = test: Activity of human recombinant CYP3A5 assessed as ((3R,4S,5S,6R)-5-methoxy-4-((2R,3R)-2-methyl-3-(3-methylbut-2-en-1-yl)oxiran-2-yl)-1-oxaspiro[2.5]octan-6-yl ((R)-1-amino-3-hydroxy-3-methyl-1-oxobutan-2-yl)carbamate) formation; conditions: recombinant enzyme
CYP3A5 (Homo sapiens) [4] = test: Activity of human recombinant CYP3A5 assessed as ((3R,4S,5S,6R)-4-((2R,3R)-3-(((S)-3,3-dimethyloxiran-2-yl)methyl)-2-methyloxiran-2-yl)-5-methoxy-1-oxaspiro[2.5]octan-6-yl ((R)-1-amino-3-methyl-1-oxobutan-2-yl)carbamate) formation per pmol of enzyme
Liver microsome [5] = test: Metabolic stability in dog liver microsomes assessed as retention time of ((3R,4S,5S,6R)-5-methoxy-4-((2R,3R)-2-methyl-3-(3-methylbut-2-en-1-yl)oxiran-2-yl)-1-oxaspiro[2.5]octan-6-yl ((R)-1-amino-3-hydroxy-3-methyl-1-oxobutan-2-yl)carbamate) at 5 mM by LC/MS analysis; assay type: ADME, Canis lupus familiaris; conditions: 5000 µM
Rattus norvegicus [6] = test: Inhibition of MetAP2 level in Sprague-Dawley rat lymph nodes assessed as free enzyme level at 0.3 mg/kg, po by ELISA; assay type: functional, organism-based; design: dose 0.3 mg/kg; how it was run: as §2
CYP3A4 (Homo sapiens) [7] = test: Activity of human recombinant CYP3A4 assessed as ((3R,4S,5S,6R)-4-((2R,3R)-3-((E)-4-hydroxy-3-methylbut-2-en-1-yl)-2-methyloxiran-2-yl)-5-methoxy-1-oxaspiro[2.5]octan-6-yl((R)-1-amino-3-methyl-1-oxobutan-2-yl)carbamate) formation per pmol of enzyme
Liver microsome [8] = test: Metabolic stability in rat liver microsomes assessed as retention time of ((3R,4S,5S,6R)-4-((2R,3R)-3-(((S)-3,3-dimethyloxiran-2-yl)methyl)-2-methyloxiran-2-yl)-5-methoxy-1-oxaspiro[2.5]octan-6-yl ((R)-1-amino-3-methyl-1-oxobutan-2-yl)carbamate) at 5 mM by LC/MS analysis; assay type: ADME; conditions: 5000 µM; how it was run: as §1
CYP3A4 (Homo sapiens) [9] = test: Activity of human recombinant CYP3A4 assessed as ((3R,4S,5S,6R)-5-methoxy-4-((2R,3R)-2-methyl-3-(3-methylbut-2-en-1-yl)oxiran-2-yl)-1-oxaspiro[2.5]octan-6-yl ((R)-1-amino-3-hydroxy-3-methyl-1-oxobutan-2-yl)carbamate) formation per pmol of enzyme
CYP3A4 (Homo sapiens) [10] = test: Ratio of Vmax to Km for human recombinant CYP3A4 assessed as ((3R,4S,5S,6R)-4-((2R,3R)-3-(((S)-3,3-dimethyloxiran-2-yl)methyl)-2-methyloxiran-2-yl)-5-methoxy-1-oxaspiro[2.5]octan-6-yl ((R)-1-amino-3-methyl-1-oxobutan-2-yl)carbamate) formation; conditions: recombinant enzyme
Liver microsome [11] = test: Metabolic stability in dog liver microsomes assessed as retention time of ((3R,4S,5S,6R)-4-((2R,3R)-3-(((S)-3,3-dimethyloxiran-2-yl)methyl)-2-methyloxiran-2-yl)-5-methoxy-1-oxaspiro[2.5]octan-6-yl ((R)-1-amino-3-methyl-1-oxobutan-2-yl)carbamate) at 5 mM by LC/MS analysis; assay type: ADME, Canis lupus familiaris; conditions: 5000 µM
[12] = AUC (0 to infinity) in non-Hodgkin lymphoma patient at 15 mg, po alternate days for 21 days; assay type: ADME, organism-based; design: dose 15 mg, route oral, time infinity; conditions: human, in vivo
How it was run: (§3)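 Oral PPI-2458 given every other day to lymphoma patients. Plasma sampled pre-dose and at 15 min, 30 min, 1, 2, 3, 4, 6, 8, 24 and 48 h after the first dose. Parent and metabolites were measured by LC-MS/MS after protein precipitation, evaporation and reconstitution. CL/F was computed only for parent and summed analytes. For metabolites, t1/2 is an apparent first-phase value.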

[13] = Cmax in non-Hodgkin lymphoma patient at 15 mg, po alternate days for 21 days; assay type: ADME, organism-based; design: dose 15 mg, route oral; conditions: human, in vivo; how it was run: as §3
CYP3A5 (Homo sapiens) [14] = test: Activity of human recombinant CYP3A5 assessed as ((3R,4S,5S,6R)-4-((2R,3R)-3-(((S)-3,3-dimethyloxiran-2-yl)methyl)-2-methyloxiran-2-yl)-5-methoxy-1-oxaspiro[2.5]octan-6-yl ((R)-1-amino-3-methyl-1-oxobutan-2-yl)carbamate) formation; conditions: recombinant enzyme
Liver microsome [15] = test: Metabolic stability in human liver microsomes assessed as retention time of ((3R,4S,5S,6R)-4-((2R,3R)-3-(((R)-3,3-dimethyloxiran-2-yl)methyl)-2-methyloxiran-2-yl)-5-methoxy-1-oxaspiro[2.5]octan-6-yl ((R)-1-amino-3-methyl-1-oxobutan-2-yl)carbamate) at 5 mM by LC/MS analysis; assay type: ADME; conditions: 5000 µM
Rattus norvegicus [16] = test: Inhibition of MetAP2 level in Sprague-Dawley rat lymph nodes assessed as free enzyme level at 3 mg/kg, po by ELISA; assay type: functional, organism-based; design: dose 3 mg/kg; how it was run: as §2
CYP3A4 (Homo sapiens) [17] = test: Ratio of Vmax to Km for human recombinant CYP3A4 assessed as ((3R,4S,5S,6R)-4-((2R,3R)-3-((E)-4-hydroxy-3-methylbut-2-en-1-yl)-2-methyloxiran-2-yl)-5-methoxy-1-oxaspiro[2.5]octan-6-yl((R)-1-amino-3-methyl-1-oxobutan-2-yl)carbamate) formation; conditions: recombinant enzyme

Retention_time (Liver): 20.8 min
Drug metabolism (Liver microsome [1]): metabolite_detected
Km (CYP3A5 (Homo sapiens) [3]): 17 µM
Vmax (CYP3A5 (Homo sapiens) [4]): 1.42 pmol/min
Drug metabolism (Liver microsome [5]): metabolite_detected
Vmax (CYP3A4 (Homo sapiens) [7]): 1.41 pmol/min
Drug metabolism (Liver microsome [8]): metabolite_detected
Vmax (CYP3A4 (Homo sapiens) [9]): 0.51 pmol/min
Vmax/Km (CYP3A4 (Homo sapiens) [10]): 0.19 µL/min
Drug metabolism (Liver microsome [11]): metabolite_detected
AUC(0-inf) [12]: 44.1 ng·h/mL
Cmax [13]: 55 ng/mL
Km (CYP3A5 (Homo sapiens) [14]): 17 µM
Drug metabolism (Liver microsome [15]): metabolite_detected
Vmax/Km (CYP3A4 (Homo sapiens) [17]): 0.09 µL/min
Compound: CO[C@@H]1[C@H](OC(=O)N[C@@H](C(N)=O)C(C)C)CC[C@]2(CO2)[C@H]1[C@@]1(C)O[C@@H]1CC=C(C)C [PPI-2458]
inhibition (Rattus norvegicus [2]): Active
inhibition (Rattus norvegicus [6]): Active
inhibition (Rattus norvegicus [16]): Active
